Activity calls are given as the source filed them. The calls are words filed in the database; no cut-off is given here.
How the values were obtained:
[1] = tested on: GT1-7; experiment: Antiprion activity in human transmissible spongiform encephalopathies agent Fukuoka-1 prion infected mouse GT1-7 cells assessed as inhibition of proteinase K-resistant PrPres accumulation at […] after 3 days by Western blotting analysis; format: cell-based
Method in brief: (§1)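 GT1-7 mouse neuronal cells persistently infected with Fukuoka-1 agent, grown in DMEM with 10% FBS and penicillin G at 37 °C, 5% CO2. Seeded 3 × 10⁵ cells/well; 15 h later given compound diluted from 10 mM DMSO stock (control 0.1% DMSO). Lysate adjusted to 1 mg/mL protein, proteinase K 30 min 37 °C, pelleted, SDS-PAGE, anti-PrP M-20 Western blot. IC50 = 50% PrPres inhibition.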

[2] = Antiprion activity in human transmissible spongiform encephalopathies agent Fukuoka-1 prion infected mouse GT1-7 cells assessed as inhibition of proteinase K-resistant PrPres accumulation after 3 days by Western blot analysis; format: cell-based; settings: GT1-7, 72 h; method in brief: as §1
[3] = tested on: GT1-7; experiment: Ratio of compound IC50 over GJP14 IC50 for human transmissible spongiform encephalopathies agent Fukuoka-1 prion infected in mouse GT1-7 cells; format: cell-based
[4] = tested on: GT1-7; experiment: Antiprion activity in human transmissible spongiform encephalopathies agent Fukuoka-1 prion infected mouse GT1-7 cells assessed as inhibition of PrPC expression at 5 uM after 3 days absence of proteinase K digestion; format: cell-based
Method in brief: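 GT1-7 cells persistently infected with Fukuoka-1 agent, seeded 3 × 10⁵ cells/well. Compound from 10 mM DMSO stock added 15 h after seeding (vehicle 0.1% DMSO). Lysates adjusted to 1 mg/mL total protein (BCA). Run without proteinase K digestion, so PrPC is read by Western blot with M-20 anti-PrP antibody.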

[5] = species: Mus musculus; experiment: Antiprion activity in scrapie infected mouse ScN2a-3-Ch cells assessed as inhibition of proteinase K-resistant PrPres accumulation at 5 uM after 3 days by Western blot analysis relative to control
Method in brief: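 Scrapie-infected ScN2a-3-Ch cells seeded at about 1 × 10⁵ cells/well and handled as in the GT1-7 assay. Compound diluted from 10 mM DMSO stock, with 0.1% DMSO control. Lysate protein adjusted to 1 mg/mL, then proteinase K digestion 30 min at 37 °C. Pellet analysed by Western blot for PrPres, expressed relative to control.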

[6] = Cytotoxicity against human transmissible spongiform encephalopathies agent Fukuoka-1 prion infected mouse GT1-7 cells at 10 uM after 3 days; format: cell-based; settings: gt1-7, 72 h
[7] = tested on: GT1-7; experiment: Antiprion activity in human transmissible spongiform encephalopathies agent Fukuoka-1 prion infected in mouse GT1-7 cells assessed as inhibition of proteinase K-resistant PrPres accumulation at 5 uM after 3 days by Western blot analysis relative to control; format: cell-based; method in brief: as §1

Row | Structure (SMILES) | inhibition [1] | further results
1 | OC(CNCc1ccccc1Cl)Cn1c2c(c3ccccc31)CCCC2 (centres undefined) | Active | –
2 | OC(CNCc1ccccn1)Cn1c2c(c3ccccc31)CCCC2 (centres undefined) | Active | –
3 | OC(CN1CCOCC1)Cn1c2c(c3ccccc31)CCCC2 (centres undefined) | Active | –
4 | O[C@@H](CNCc1ccccc1F)Cn1c2c(c3ccccc31)CCCC2 | – | IC50 [2]: 1.11 µM; Ratio IC50 [3]: 8; inhibition [4]: inactive; inhibition [5]: Active
5 | OC(CNCc1cccnc1)Cn1c2c(c3ccccc31)CCCC2 (centres undefined) | Active | –
6 | OC(CNCc1c(F)cccc1F)Cn1c2c(c3ccccc31)CCCC2 (centres undefined) | Active | –
7 | OC(CNCc1ccc(F)cc1F)Cn1c2c(c3ccccc31)CCCC2 (centres undefined) | Active | –
8 | CCCCNCC(O)Cn1c2c(c3ccccc31)CCCC2 (centres undefined) | Active | –
9 | OC(CNCc1c(Cl)cccc1Cl)Cn1c2c(c3ccccc31)CCCC2 (centres undefined) | Active | –
10 | OC(CNC1CCCC1)Cn1c2c(c3ccccc31)CCCC2 (centres undefined) | Active | –
11 | COc1cccc(CNCC(O)Cn2c3c(c4ccccc42)CCCC3)c1 (centres undefined) | – | Activity [6]: Toxic; inhibition [7]: 21%
12 | OC(CNCc1ccccc1Br)Cn1c2c(c3ccccc31)CCCC2 (centres undefined) | Active | –
13 | OC(CNCc1cccc(F)c1)Cn1c2c(c3ccccc31)CCCC2 (centres undefined) | Active | –
14 | OC(CNc1ccccc1)Cn1c2c(c3ccccc31)CCCC2 (centres undefined) | inactive | –
15 | OC(CNCc1ccc(C(F)(F)F)cc1)Cn1c2c(c3ccccc31)CCCC2 (centres undefined) | Active | –
16 | OC(CN1CCCCC1)Cn1c2ccccc2c2ccccc21 (centres undefined) | Active | –
17 | O[C@H](CNCc1ccccc1F)Cn1c2c(c3ccccc31)CCCC2 | – | IC50 [2]: 2.23 µM
18 | OC(CN1CCCCC1)Cn1ccc2ccccc21 (centres undefined) | inactive | –
19 | OC(CNCc1ccccc1F)Cn1c2c(c3ccccc31)CCCC2 (centres undefined) | Active | –
20 | OC(CN1CCCCC1)Cn1ccc2c1CCCC2 (centres undefined) | inactive | –
21 | OC(CNCc1cccc2ccccc12)Cn1c2c(c3ccccc31)CCCC2 (centres undefined) | Active | –

Row | Structure (SMILES) | inhibition [1] | further results
22 | OC(CNCc1ccccc1C(F)(F)F)Cn1c2c(c3ccccc31)CCCC2 (centres undefined) | Active | –
23 | OC(CN1CCCCC1)Cn1cccc1 (centres undefined) | inactive | –
24 | OC(CNCc1cccc(Br)c1)Cn1c2c(c3ccccc31)CCCC2 (centres undefined) | Active | –
25 | OC(CNCc1cccc(C(F)(F)F)c1)Cn1c2c(c3ccccc31)CCCC2 (centres undefined) | – | Activity [6]: Toxic; inhibition [7]: 40%
26 | OC(CN1CCCCC1)Cn1c2c(c3ccccc31)CCCC2 (centres undefined) | Active | –
27 | OC(CNCc1ccc(Cl)cc1)Cn1c2c(c3ccccc31)CCCC2 (centres undefined) | – | Activity [6]: Toxic; inhibition [7]: 18%
28 | COc1ccccc1CNCC(O)Cn1c2c(c3ccccc31)CCCC2 (centres undefined) | Active | –
29 | Cc1ccc2c(c1)c1c(n2CC(O)CN2CCCCC2)C(=O)CCC1 (centres undefined) | – | IC50 [2]: 8.54 µM
30 | OC(CNCc1ccc(F)cc1)Cn1c2c(c3ccccc31)CCCC2 (centres undefined) | Active | –
31 | Cc1cccc(CNCC(O)Cn2c3c(c4ccccc42)CCCC3)c1 (centres undefined) | Active | –
32 | COc1ccc(CNCC(O)Cn2c3c(c4ccccc42)CCCC3)cc1 (centres undefined) | – | Activity [6]: Toxic; inhibition [7]: 23%
33 | OC(CNCc1cccc(Cl)c1)Cn1c2c(c3ccccc31)CCCC2 (centres undefined) | Active | –
34 | OC(CNCc1ccccc1)Cn1c2c(c3ccccc31)CCCC2 (centres undefined) | Active | inhibition [7]: 28%
35 | OC(CNCc1cc(F)ccc1F)Cn1c2c(c3ccccc31)CCCC2 (centres undefined) | Active | –
36 | O=C(CN1CCCC1)Nc1ccc(Cc2ccc(NC(=O)CN3CCCC3)cc2)cc1 | – | IC50 [2]: 1.4 µM; inhibition [7]: 34%
37 | OC(CNCc1ccc(Br)cc1)Cn1c2c(c3ccccc31)CCCC2 (centres undefined) | – | Activity [6]: Toxic; inhibition [7]: 25%
38 | Cc1ccc(CNCC(O)Cn2c3c(c4ccccc42)CCCC3)cc1 (centres undefined) | – | Activity [6]: Toxic; inhibition [7]: 32%
39 | CC(C)(NCC(O)Cn1c2c(c3ccccc31)CCCC2)c1ccccc1 (centres undefined) | – | Activity [6]: Toxic; inhibition [7]: 34%
40 | Cc1ccccc1CNCC(O)Cn1c2c(c3ccccc31)CCCC2 (centres undefined) | Active | –
41 | OC(CNCc1ccncc1)Cn1c2c(c3ccccc31)CCCC2 (centres undefined) | Active | –
42 | c1ccc2c3c([nH]c2c1)CCCC3 | inactive | –
